Assay outcomes deposited in PubChem by several laboratories.
CTSL1 counter = counter-screen for PFM18AAP inhibitors: inhibitors of F. hepatica cathepsin L1 | recombinant F. hepatica cathepsin L1, Z-Leu-Arg-MCA fluorescence | inhibition, % at 5.96 µM | actives 0.49% (n = 300,000) | AID 1906;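 active = inhibition above the mean of all tested compounds plus 3 SD, set per screening campaign, cut at about 17% in these data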
T cell modulator = T cell immune modulators affecting CD8 T cell-vesicle binding; 2C CD8+ T cell-vesicle binding, flow cytometry; hits give low values; response (vesicle binding), % at 7 µM; actives 0.068% (n = 330,000); AID 2052;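 active = response, share of CD8 T cells binding vesicles, and their 90th percentile fluorescence all below set limits, cut at about 80% in these data, passing the limit was not always enough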;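 also: values below 100% mean blocked vesicle binding to the CD8+ T cells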
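incubation = binding step 1.5 h, 37 °C, antibody labelling 20 min, ice | test system = 2C mouse CD8+ T cells | read-out basis = percent CD8+ FL2 mean versus row control | controls = Peptide-free naked vesicles (low) and QL9 vesicles with 0.7% DMSO vehicle (high) | detection = flow cytometry of vesicle-bound cells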
VIM-2 inh = inhibitors of Pseudomonas aeruginosa VIM-2 metallo-beta-lactamase; purified VIM-2, nitrocefin hydrolysis, epi-absorbance fluorescence; inhibition, % at 5.6 µM; actives 0.89% (n = 290,000); AID 1527;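 active = inhibition above the mean of all tested compounds plus 3 SD, cutoff set per screening run, cut at about 7.5% in these data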;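 also: red hydrolysis product quenches plate fluorescence so inhibitors raise well fluorescence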
p-CIP stab down = lowers stability of the mouse p/CIP coactivator protein; actives 0.01% (n = 290,000); Q05BA5; decrease of EGFP signal, % at 10 µM; F442A p/CIP-EGFP cells, EGFP fluorescence, 16 h;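 active = EGFP signal decrease of at least 30% at 10 µM or well 3 SD below plate mean, unless failing retest; inactive = the rest, including hits failing retest or dose response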
UBC9 SUMO inh = blocks human SUMOylation mediated by UBC9. P63279. HTRF SUMOylation assay, SAE1/SAE2 + UBC9, in vitro. inhibition, % at 35 µM. actives 0.36% (n = 290,000). AID 2006; in the data active = inhibition above about 50%, passing the limit was not always enough
Target sequence (P63279 whole entry, looked up): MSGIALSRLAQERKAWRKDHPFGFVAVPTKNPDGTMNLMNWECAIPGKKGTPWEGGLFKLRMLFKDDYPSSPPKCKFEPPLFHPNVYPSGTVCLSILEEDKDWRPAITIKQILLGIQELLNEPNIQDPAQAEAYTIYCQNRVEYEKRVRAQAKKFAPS
IMP-1 inh = inhibitors of Pseudomonas aeruginosa IMP-1 metallo-beta-lactamase | purified IMP-1, nitrocefin hydrolysis, epi-absorbance fluorescence | inhibition, % at 5.6 µM | actives 0.45% (n = 290,000);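 active = inhibition above the mean plus 3 SD of all compounds in the same screening run, cut at about 4.5% in these data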
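System: purified IMP-1 / Input: IMP-1 dispensed at 0.2 nM / Medium: 50 mM HEPES pH 7.1, 50 µM ZnSO4, 0.05% Brij 35 / Timing: 15 min enzyme–compound preincubation, then 25 min nitrocefin reaction, 25 °C / Technique: plate fluorescence quenching by hydrolysis product, ex 480/em 530 nm / Repeats: singlicate testing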
Each line names hits and unclear results; the compound was inactive in the other large screens. Most compounds without a hit are left out; they make up all but 1.9% or so of the library.

S=c1[nH]nc(Cc2ccccc2)n1Cc1ccco1	none
O=C(Nc1c(Cl)ccc2nsnc12)c1ccc([N+](=O)[O-])o1	none
CC(=O)c1cccc(NC(=S)NCCC2=CCCCC2)c1	none
O=C(CCCN1C(=O)/C(=C/c2cccs2)SC1=S)Nc1ccc(O)c(C(=O)O)c1	VIM-2 inh 9.7 (no result: CTSL1 counter, T cell modulator)
CCN1CCCC1CNC(=O)c1cc2c(C)nc3ccccc3c2o1 (stereo not given)	VIM-2 inh 8.2
Cc1cc(-c2nn(C)c(=O)c3ccccc23)cc(C)c1O	VIM-2 inh 9.2
O=C(c1ccc(=O)oc1)N1CCN(c2ccc(F)cc2)CC1	none (no result: VIM-2 inh, IMP-1 inh)
O=C1CN(c2ccc(Cl)cc2)C2(CCCCC2)S1	none
CN(c1ccc(C(=O)Nc2ccccn2)cc1)S(=O)(=O)c1ccccc1	T cell modulator 57.0
O=C1C(=O)c2ccc(-c3ccccc3)cc2-c2ccccc21	CTSL1 counter 109, UBC9 SUMO inh 97
CCOC(=O)c1sc2nc3c(SCC(=O)O)cc(C(=O)c4ccccc4O)cn3c(=O)c2c1C	UBC9 SUMO inh 76
COc1cc2c(cc1O)CC[n+]1cc3c(OC)c(OC)ccc3cc1-2	none
O=C1c2cccc3cccc(c23)C(=O)N1/N=C/c1ccc(O)cc1O	none
O=C(COc1ccc2c3c(c(=O)oc2c1)CCC3)NCC1CCC(C(=O)O)CC1 (stereo not given)	none
COc1ccccc1Oc1coc2c(CN(C)C)c(O)ccc2c1=O	none
C=CCn1c(-c2sccc2C)n[nH]c1=S	VIM-2 inh 8.8
C=CCNC(=O)CSc1ncc2c(n1)-c1c(csc1SC)CC2	none
CCc1ccccc1NC(=O)CCS(=O)(=O)c1ccc(C)cc1	none
CSc1scc2c1-c1nc(SCC(=O)C(C)(C)C)ncc1CC2	IMP-1 inh 9.8
COc1ccc([N+](=O)[O-])cc1N(CC(=O)N1CCCC1)S(C)(=O)=O	none
CSc1nc2sc3c(c2c2nncn12)CCC3	VIM-2 inh 10.7
CC(C)CCNC(=O)[C@H](CC(C)C)NC(=O)[C@H]1O[C@@H]1C(=O)O	CTSL1 counter 110.7
O=C(Cn1c(=O)n(-c2ccccc2)c(=O)c2sccc21)NCc1ccccc1	none
Cn1c(=O)c2[nH]c(CN3CCN(Cc4ccccc4)CC3)nc2n(C)c1=O	none
COc1ccc(Cl)cc1C(=O)n1cnc2ccccc21	none
O=C(CSc1ncn[nH]1)CSc1ncn[nH]1	T cell modulator 11.1
COc1ccc(CCNC(=O)c2ccc3nc[nH]c3c2)cc1	none
CCOC(=O)C1=CC[C@@H](c2cc3cc(OC)ccc3n2C)N(S(=O)(=O)c2ccc(C)cc2)[C@H]1C(=O)OCC	none (no result: CTSL1 counter, VIM-2 inh, p-CIP stab down, UBC9 SUMO inh, IMP-1 inh)
COC(=O)c1cc(NCc2ccccc2F)ccc1N1CCOCC1	IMP-1 inh 15.0
COc1ccc(C(=O)COC(=O)c2ccccc2O)c(OC)c1	none (no result: CTSL1 counter, VIM-2 inh, p-CIP stab down, UBC9 SUMO inh, IMP-1 inh)
Nc1ccc2c(c1)C/C(=C/c1ccco1)C2=O	UBC9 SUMO inh 85
Cc1nc2ccccc2c2oc(C(=O)NCCN3CCCCC3C)cc12 (stereo not given)	VIM-2 inh 10.6
Fc1ccc(-c2nc3cnccn3c2NC2CCCC2)cc1	UBC9 SUMO inh 54
CCOc1ncccc1C(=O)OCC(=O)NC(=O)c1ccccc1	none (no result: CTSL1 counter, VIM-2 inh, p-CIP stab down, UBC9 SUMO inh, IMP-1 inh)
CSCCC(NS(=O)(=O)c1ccc2c(c1)oc(=O)n2C)C(=O)NC1CCN(Cc2ccccc2)CC1 (stereo not given)	CTSL1 counter 41.4
CC(NCc1ccccc1Cl)C(=O)Nc1ccc(S(=O)(=O)N2CCCC2)cc1 (stereo not given)	T cell modulator 0.0
O=C(CN1c2ccccc2S(=O)(=O)c2ccccc21)NCc1ccc(F)cc1	none
Cc1cc(Cl)c(OCCCSc2nc(C)cc(=O)[nH]2)c(Br)c1	T cell modulator 74.5
COc1cc(/C=N/n2c(=S)[nH]nc(C)c2=O)cc([N+](=O)[O-])c1O	none
CCN(CC)CCn1c2ccccc2c2nc3ccccc3nc21	none
NS(=O)(=O)c1cc(C(=O)NC2CCSc3ccccc32)ccc1Cl (stereo not given)	UBC9 SUMO inh 73.3
Nc1ccc(N2CCCCCC2)cc1	UBC9 SUMO inh 62.1
CC(C)CCNC(=O)C(=O)Nc1ccccc1	none
O=c1[nH]cc(N=Cc2cc(Cl)cc(Cl)c2O)c(=O)[nH]1	UBC9 SUMO inh 57, IMP-1 inh 12
c1cnc(SCCOc2cccc3ccccc23)nc1	IMP-1 inh 4.8
CN(C)CCCCOc1ccc(Br)cc1Cl	IMP-1 inh 24
O=C(NCCc1ccccc1)c1cccc([N+](=O)[O-])c1	none
CC(C)=CCN1CCN(Cc2cccn2-c2ncccn2)CC1CCO (stereo not given)	none
Nc1ncnc2c1ncn2[C@@H]1O[C@H](COP(=O)(O)O)[C@@H](O)[C@H]1O	UBC9 SUMO inh 62
O=C(CN1C(=O)NC(CCc2ccccc2)C1=O)Nc1cccc(Br)c1 (stereo not given)	none (no result: CTSL1 counter, VIM-2 inh, p-CIP stab down, UBC9 SUMO inh, IMP-1 inh)
CCC1=C/C(=C/N(C)c2ccccc2)C(=O)S1	IMP-1 inh 6.1
COc1cccc(N=Nc2c(N)[nH]n3c(=O)c4c(nc23)CCCC4)c1	none
Cc1nc2c(ccc3nc(NC(=O)C4CC4)sc32)s1	VIM-2 inh 8.6
CCC(C)(C)C1CCC2(CC1)NC(=O)N(CC(=O)NCCc1c[nH]c3ccccc13)C2=O (stereo not given)	none (no result: CTSL1 counter, VIM-2 inh, p-CIP stab down, UBC9 SUMO inh, IMP-1 inh)
Oc1c(Br)cc(Br)cc1CNc1cnc2ccccc2c1	IMP-1 inh 14
COc1ccc(CNc2cc(NCCCO)c([N+](=O)[O-])c3nonc23)cc1	UBC9 SUMO inh 96.2
CNC(=S)N/N=C/c1cc(Br)cc(Br)c1O	none
